A short description of data set [1]: folding enthalpy; higher = less favourable; fluorescence melt of hairpins on a sequencing array, two-state fit. Conditions: sodium 0.088 M. The essentials:
(§1)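 On a sequenced MiSeq flow cell, library hairpins with annealed Cy3 and quencher oligos were imaged for Cy3 fluorescence in 2.5 °C steps up to 60 °C, in 50 mM Na-HEPES pH 8.0, 25 mM NaCl. Normalisation used pre-quench Cy3 and control constructs. Bootstrapped two-state fits gave melting temperature and folding enthalpy, combined by inverse variance across four replicates and with fitted temperatures raised by 9.35 °C to match UV melts.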

Data set [2] in a line: melting temperature; fluorescence melt of hairpins on a sequencing array, two-state fit, raised by 9.35 °C to match UV melts. Conditions: sodium 0.088 M. The essentials: as §1

Turning to GCGTAGCGAAAGCTTGGC ((..(((....)))..)), the folding enthalpy in data set [1] was -7.38 kcal/mol. The Tm in data set [2] was 36.5 °C.
Regarding GCGTAGCTACGC ((((....)))), the folding enthalpy in data set [1] is -12.6 kcal/mol. The Tm in data set [2] was 68.1 °C.
With GCGTAGGGAAACCTGTGC ((..(((....)))..)), in data set [1], the folding enthalpy is -14.2 kcal/mol. For the same sequence, in data set [2], the Tm was 37.4 °C.
For the sequence GCGTAGTACGC ((((...)))), the folding enthalpy in data set [1] was -20.8 kcal/mol. The Tm in data set [2] is 53.1 °C.
With GCGTAGTGACGC ((((....)))), the folding enthalpy in data set [1] was -15.4 kcal/mol. In addition, the Tm in data set [2] is 53.7 °C.
Turning to GCGTATAGACGC ((((....)))), the folding enthalpy in data set [1] was -24.6 kcal/mol. Besides, the Tm in data set [2] was found to be 50.3 °C.
For GCGTATCGAAAGATCCGC (((.(((....))).))), the folding enthalpy in data set [1] is -38.1 kcal/mol. Moreover, in data set [2], the Tm came out at 50.2 °C.
As for GCGTATGGAAACGTACGC (((((.(....).))))), the folding enthalpy in data set [1] was -48 kcal/mol. Also, in data set [2], the Tm came to 54.7 °C.
For GCGTCAACACGC ((((....)))), the folding enthalpy in data set [1] is -21.8 kcal/mol. Moreover, in data set [2], the Tm came to 48.5 °C.
Consider GCGTCACGAAAGTGCCGC (((.(((....))).))), for which the folding enthalpy in data set [1] is -46.1 kcal/mol. In addition, the Tm in data set [2] was found to be 59.6 °C.
The like results for GCGTCAGGAAACTGATGC ((.((((....)))).)) were, in that order, -43.6 kcal/mol and 54.5 °C.
In the case of GCGTCCCGAAAGGGTCGC (((.(((....))).))), the folding enthalpy in data set [1] is -36.9 kcal/mol. Further, in data set [2], the Tm turned out to be 67.8 °C.
As for GCGTCCGAAAGGAATCGC ((((((....)))..))), the folding enthalpy in data set [1] was -22.6 kcal/mol. Besides, the Tm in data set [2] was 47.8 °C.
In the case of GCGTCCGCGAAAGCGCGC (((..(((....)))))), the folding enthalpy in data set [1] is -16.9 kcal/mol. For the same sequence, the Tm in data set [2] was 53.5 °C.
For GCGTCCGGAAACAGACGC (((((.(....).))))), in that order: -36.1 kcal/mol and 54 °C.
As to GCGTCCTCACGC ((((....)))), the folding enthalpy in data set [1] is -24.3 kcal/mol. In addition, the Tm in data set [2] turned out to be 50.9 °C.
The like results for GCGTCCTGACGC ((((....)))) were, in that order, -35.1 kcal/mol and 59.9 °C.
As to GCGTCGCGAAAGCAAGGC ((.(.((....)).).)), in data set [1], the folding enthalpy is -17.1 kcal/mol. Also, the Tm in data set [2] amounted to 43.8 °C.
With GCGTCGCGAAAGCACCGC (((..((....))..))), in data set [1], the folding enthalpy was -20.8 kcal/mol. Besides, the Tm in data set [2] amounted to 53.9 °C.
The like results for GCGTCGCGAAAGCATCGC (((..((....))..))) were, in that order, -17.9 kcal/mol and 53.8 °C.
The like results for GCGTCGCGAAAGCCAAGC ((.(.((....)).).)) were, in that order, -20.1 kcal/mol and 48.1 °C.
Take GCGTCGCGAAAGCGCGGC ((..(((....)))..)): the folding enthalpy in data set [1] is -12.6 kcal/mol. In addition, in data set [2], the Tm came out at 61.1 °C.
As for GCGTCGCGAAAGCGTAGC ((..(((....)))..)), in data set [1], the folding enthalpy was -20.8 kcal/mol. In data set [2], the Tm is 58.6 °C.
In the case of GCGTCGGAACGC ((((....)))), in data set [1], the folding enthalpy is -16.8 kcal/mol. For the same sequence, in data set [2], the Tm was determined as 52 °C.
For the sequence GCGTCGGACGC ((((...)))), the folding enthalpy in data set [1] is -24.1 kcal/mol. Further, the Tm in data set [2] was 51.7 °C.
For the sequence GCGTCGGCACGC ((((....)))), in data set [1], the folding enthalpy is -10.7 kcal/mol. Besides, in data set [2], the Tm was found to be 56.4 °C.
For GCGTCGGGAAACCGATGC ((.((((....)))).)), in that order: -34 kcal/mol and 65 °C.
Regarding GCGTCGGGAAACTGACGC (((((.(....).))))), the folding enthalpy in data set [1] is -49.8 kcal/mol. Moreover, the Tm in data set [2] worked out at 65.3 °C.
As to GCGTCGTCACGC ((((....)))), the folding enthalpy in data set [1] is -22.4 kcal/mol. For the same sequence, the Tm in data set [2] was 51.8 °C.
For GCGTCTACACGC ((((....)))), the folding enthalpy in data set [1] was -25.9 kcal/mol. The Tm in data set [2] came to 51.4 °C.
Take GCGTCTATACGC ((((....)))): the folding enthalpy in data set [1] is -25 kcal/mol. Further, the Tm in data set [2] came out at 54.6 °C.
The like results for GCGTCTGCGAAAGCACGC (((..(((....)))))) were, in that order, -18.5 kcal/mol and 52.3 °C.
In the case of GCGTCTGGAAACAGACAC (.(((((....))))).), the folding enthalpy in data set [1] was -12.8 kcal/mol. Moreover, the Tm in data set [2] amounted to 42.7 °C.
The like results for GCGTCTGGAAACGGATGC ((.((.(....).)).)) were, in that order, -35.5 kcal/mol and 44.4 °C.
GCGTCTTCACGC ((((....)))): the folding enthalpy in data set [1] was -26.9 kcal/mol. For the same sequence, the Tm in data set [2] was 51.4 °C.
For GCGTCTTTACGC ((((....)))), in that order: -27.9 kcal/mol and 53.2 °C.
GCGTGAAAACGC ((((....)))): in data set [1], the folding enthalpy was -32.6 kcal/mol. For the same sequence, in data set [2], the Tm worked out at 58.5 °C.
The like results for GCGTGACACGC ((((...)))) were, in that order, -22.1 kcal/mol and 56.8 °C.
As to GCGTGACTACGC ((((....)))), the folding enthalpy in data set [1] was -27.2 kcal/mol. The Tm in data set [2] turned out to be 59.4 °C.
As to GCGTGAGGAAACTCATGC ((.((((....)))).)), the folding enthalpy in data set [1] was -35.8 kcal/mol. Further, the Tm in data set [2] was found to be 53.4 °C.
As for GCGTGAGGAAACTCGTGC ((..(((....)))..)), the folding enthalpy in data set [1] is -28.7 kcal/mol. The Tm in data set [2] turned out to be 38.9 °C.
Turning to GCGTGAGGAAACTTGCGC (((..((....))..))), the folding enthalpy in data set [1] is -30.9 kcal/mol. Further, in data set [2], the Tm was 48.3 °C.
Turning to GCGTGCACGAAAGTGCGC (((..(((....)))))), in data set [1], the folding enthalpy is -9.64 kcal/mol. For the same sequence, the Tm in data set [2] was 51.9 °C.
For GCGTGCGAAAGCACTCGC ((((((....)))..))), in that order: -12.4 kcal/mol and 51.5 °C.
As for GCGTGCGAAAGCAGTCGC ((((((....)))..))), the folding enthalpy in data set [1] was -20.1 kcal/mol. Further, the Tm in data set [2] is 53 °C.
The like results for GCGTGCGACGC ((((...)))) were, in that order, -13.9 kcal/mol and 61 °C.
For GCGTGCTGACGC ((((....)))), the folding enthalpy in data set [1] is -18.1 kcal/mol. Further, the Tm in data set [2] came to 58.2 °C.
Turning to GCGTGGAAACGC ((((....)))), the folding enthalpy in data set [1] was -30.1 kcal/mol. Also, the Tm in data set [2] turned out to be 58.8 °C.
The like results for GCGTGGACACGC ((((....)))) were, in that order, -25.5 kcal/mol and 62 °C.
In the case of GCGTGGCGAAAGCCCCGC (((.(((....))).))), the folding enthalpy in data set [1] was -29.3 kcal/mol. The Tm in data set [2] amounted to 67.6 °C.
For GCGTGGCGAAAGCCGGGC ((..(((....)))..)), the folding enthalpy in data set [1] was -27 kcal/mol. For the same sequence, the Tm in data set [2] came out at 64.7 °C.
In the case of GCGTGGCGAAAGCCTAGC ((..(((....)))..)), in data set [1], the folding enthalpy is -20.2 kcal/mol. In data set [2], the Tm is 59.5 °C.
As for GCGTGGCGAAAGCGCCGC (((..((....))..))), in data set [1], the folding enthalpy is -19.1 kcal/mol. Also, the Tm in data set [2] was 56.2 °C.
For the sequence GCGTGGCGAAAGCTAGGC ((.(.((....)).).)), the folding enthalpy in data set [1] is -20.4 kcal/mol. Moreover, the Tm in data set [2] came to 52 °C.
The like results for GCGTGGGAACGC ((((....)))) were, in that order, -20.4 kcal/mol and 66.7 °C.
On to GCGTGGGCACGC ((((....)))), for which the folding enthalpy in data set [1] was -24.7 kcal/mol. In addition, the Tm in data set [2] was 57.3 °C.
For GCGTGTACGAAAGTACGC (((..(((....)))))), in data set [1], the folding enthalpy is -15 kcal/mol. Besides, the Tm in data set [2] was determined as 53.1 °C.
For GCGTGTCCGAAAGGACGC (((..(((....)))))), in that order: -9.9 kcal/mol and 50.1 °C.

For the origin of these results see the array DNA melting data of Ke et al. (doi:10.1101/2024.01.08.574731).
